The test system of series [1] is Rattus norvegicus. Nature of the series: Reduction in peripheral blood lymphocytes in Lewis rat assessed as remaining circulating lymphocytes level at 100 mg/kg, po administered as single dose measured 12 hrs post dose by automated hematology analyzer. The class given is functional. The gist of the method:
(§1)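 Male Lewis rats receive a single oral dose of compound or vehicle, freshly made in 30% PEG200/buffer. Blood (<200 μL) is drawn by sublingual puncture under isoflurane 5% v/v at baseline and later time points. Lymphocytes are counted on an automated hematology analyzer, and each animal's change is expressed as percent of its own pre-treatment baseline.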

The target of series [2] is T1, Sphingosine 1-phosphate receptor 1 (Homo sapiens, UniProt P21453). Nature of the series: Antagonist activity at human S1P1R receptor expressed in CHO cell membranes by [35S]GTPgamma binding assay. The class given is functional. The gist of the method:
(§2)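 Membranes from CHO clones stably expressing human S1P1 (1−5 μg/well), with S1P2–S1P5 handled comparably. Compound preincubated 15 min, then S1P (4 nM final) and GTPγ³⁵S (0.2 nM final) added. Shaken 120 min at room temperature, then SPA counting. Eight concentrations in duplicate; IC₅₀ from curve fit, mean of ≥3 determinations ± SEM.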

The subject of series [3] is Rattus norvegicus. Nature of the series: Reduction in peripheral blood lymphocytes in Lewis rat assessed as remaining circulating lymphocytes level at 30 mg/kg, po administered as single dose measured 14 hrs post dose by automated hematology analyzer. The class given is functional. An outline of the steps:
as §1

The nature of series [4]: Solubility in pH 6.8 buffer. The class given is physicochemical.
In series [5] the test system is Rattus norvegicus. Nature of the series: Reduction in peripheral blood lymphocytes in Lewis rat assessed as remaining circulating lymphocytes level at 30 mg/kg, po administered as single dose measured 24 hrs post dose by automated hematology analyzer. The class given is functional. The gist of the method: as §1
The target of series [6] is T2, Sphingosine 1-phosphate receptor 4 (Homo sapiens, UniProt O95977).
T2 sequence (O95977 whole entry): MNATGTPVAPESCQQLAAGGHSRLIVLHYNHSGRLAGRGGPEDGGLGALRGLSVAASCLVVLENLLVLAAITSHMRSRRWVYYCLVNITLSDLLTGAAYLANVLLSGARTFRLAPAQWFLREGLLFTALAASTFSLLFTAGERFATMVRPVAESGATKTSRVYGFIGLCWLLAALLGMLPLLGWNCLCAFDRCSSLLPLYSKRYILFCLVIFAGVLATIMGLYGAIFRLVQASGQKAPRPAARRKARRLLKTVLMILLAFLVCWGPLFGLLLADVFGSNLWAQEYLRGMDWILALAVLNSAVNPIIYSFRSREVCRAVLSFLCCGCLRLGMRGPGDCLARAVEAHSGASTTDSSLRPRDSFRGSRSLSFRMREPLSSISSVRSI
Nature of the series: Agonist activity at human S1P4R receptor expressed in CHO cell membranes by [35S]GTPgamma binding assay. The class given is functional.

In series [7] the target is T1, Sphingosine 1-phosphate receptor 1. Nature of the series: Competitive binding affinity to human S1P1R receptor expressed in CHO cell membranes by Schild plot analysis.
Series [8] has the same target. Nature of the series: Agonist activity at human S1P1R receptor expressed in CHO cell membranes by [35S]GTPgamma binding assay. The class given is functional.
Series [9] addresses T3, Sphingosine 1-phosphate receptor 5 (Homo sapiens, UniProt Q9H228). Nature of the series: Agonist activity at human S1P5R receptor expressed in CHO cell membranes by [35S]GTPgamma binding assay. The class given is functional.
Series [10] deals with T3, Sphingosine 1-phosphate receptor 5. Nature of the series: Antagonist activity at human S1P5R receptor expressed in CHO cell membranes by [35S]GTPgamma binding assay. The class given is functional. The gist of the method:
as §2

Series [11] has as its target T4, Sphingosine 1-phosphate receptor 3 (Homo sapiens, UniProt Q99500). Nature of the series: Agonist activity at human S1P3R receptor expressed in CHO cell membranes by [35S]GTPgamma binding assay. The class given is functional.
Series [12] concerns the target T2, Sphingosine 1-phosphate receptor 4. Nature of the series: Antagonist activity at human S1P4R receptor expressed in CHO cell membranes by [35S]GTPgamma binding assay. The class given is functional. The gist of the method: as §2
The target in series [13] is T4, Sphingosine 1-phosphate receptor 3. Nature of the series: Antagonist activity at human S1P3R receptor expressed in CHO cell membranes by [35S]GTPgamma binding assay. The class given is functional. The gist of the method:
as §2

Series [14] has as its target T5, Sphingosine 1-phosphate receptor 2 (Homo sapiens, UniProt O95136). Nature of the series: Antagonist activity at human S1P2R receptor expressed in CHO cell membranes by [35S]GTPgamma binding assay. The class given is functional. An outline of the steps:
as §2

The target in series [15] is T5, Sphingosine 1-phosphate receptor 2. Nature of the series: Agonist activity at human S1P2R receptor expressed in CHO cell membranes by [35S]GTPgamma binding assay. The class given is functional.
The subject of series [16] is Rattus norvegicus. Nature of the series: Increase in allograft survival in stringent Dark Agouti to Lewis rat heterotopic vascular heart allotransplantation model assessed as allograft mean survival time at 0.3 mg/kg, po qd (reference value: 6 days). The class given is functional.
The test system of series [17] is Rattus norvegicus. Nature of the series: Reduction in peripheral blood lymphocytes in Lewis rat assessed as remaining circulating lymphocytes level at 100 mg/kg, po administered as single dose measured 14 hrs post dose by automated hematology analyzer. The class given is functional. The gist of the method: as §1
For series [18], the system named is Rattus norvegicus. Nature of the series: Reduction in peripheral blood lymphocytes in Lewis rat assessed as remaining circulating lymphocytes level at 100 mg/kg, po administered as single dose measured 14 to 48 hrs post dose by automated hematology analyzer.
For series [19], the system named is Rattus norvegicus. Nature of the series: Reduction in peripheral blood lymphocytes in Lewis rat assessed as remaining circulating lymphocytes level at 100 mg/kg, po administered as single dose measured 8 hrs post dose by automated hematology analyzer. The class given is functional. The gist of the method: as §1
Series [20] deals with Rattus norvegicus. Nature of the series: Reduction in peripheral blood lymphocytes in Lewis rat assessed as remaining circulating lymphocytes level at 100 mg/kg, po administered as single dose measured 24 hrs post dose by automated hematology analyzer. The class given is functional. The gist of the method:
as §1

For series [21], the system named is Rattus norvegicus. Nature of the series: Increase in allograft survival in stringent Dark Agouti to Lewis rat heterotopic vascular heart allotransplantation model assessed as allograft mean survival time at 10 mg/kg, po bid (reference value: 6 days). The class given is functional. The gist of the method: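 Hearts from DA donors were transplanted into Lewis recipients, with dosing starting 3 days pre-transplant. The PKC inhibitor was given po b.i.d., mixed in D-glucose and dissolved in PEG400, distilled water and 0.1 M aqueous HCl. Vehicle controls were dosed po b.i.d. Endpoint was graft survival to rejection or predefined termination, reported as median days. Histology used H&E and trichrome with acute rejection scoring.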

In series [22] the test system is Rattus norvegicus. Nature of the series: Increase in allograft survival in stringent Dark Agouti to Lewis rat heterotopic vascular heart allotransplantation model assessed as allograft mean survival time at 0.1 mg/kg, po qd co-treated with 10 mg/kg, po bid sotrastaurin. The class given is functional.
Series [23] relates to Rattus norvegicus. Nature of the series: Increase in allograft survival in stringent Dark Agouti to Lewis rat heterotopic vascular heart allotransplantation model assessed as allograft mean survival time at 0.1 mg/kg, po qd co-treated with 0.3 mg/kg, qd everolimus. The class given is functional.

Converted amounts (≈) assume the structure as drawn. The source made the active and inactive calls. The calls are words filed in the database; no cut-off is given here.

T1 sequence (P21453 whole entry): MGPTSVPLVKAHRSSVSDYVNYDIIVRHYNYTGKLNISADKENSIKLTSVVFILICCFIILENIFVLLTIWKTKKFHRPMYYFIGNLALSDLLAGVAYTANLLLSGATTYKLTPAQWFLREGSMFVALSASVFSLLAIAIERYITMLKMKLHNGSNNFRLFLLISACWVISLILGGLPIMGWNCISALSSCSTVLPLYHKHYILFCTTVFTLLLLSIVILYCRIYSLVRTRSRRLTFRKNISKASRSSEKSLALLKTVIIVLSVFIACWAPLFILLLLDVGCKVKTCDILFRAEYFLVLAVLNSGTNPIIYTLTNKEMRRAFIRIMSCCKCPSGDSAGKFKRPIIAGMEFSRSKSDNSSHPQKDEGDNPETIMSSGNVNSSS
T5 sequence (O95136 whole entry): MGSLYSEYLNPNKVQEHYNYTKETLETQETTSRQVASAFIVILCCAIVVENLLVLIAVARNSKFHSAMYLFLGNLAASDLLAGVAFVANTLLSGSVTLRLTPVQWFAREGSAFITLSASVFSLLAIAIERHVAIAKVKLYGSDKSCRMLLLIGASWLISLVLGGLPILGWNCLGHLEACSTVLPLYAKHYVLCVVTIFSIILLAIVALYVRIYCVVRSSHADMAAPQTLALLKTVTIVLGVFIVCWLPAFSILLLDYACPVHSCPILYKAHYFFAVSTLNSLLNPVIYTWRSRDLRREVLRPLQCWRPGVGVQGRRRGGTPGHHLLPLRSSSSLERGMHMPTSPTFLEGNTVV
T4 sequence (Q99500 whole entry): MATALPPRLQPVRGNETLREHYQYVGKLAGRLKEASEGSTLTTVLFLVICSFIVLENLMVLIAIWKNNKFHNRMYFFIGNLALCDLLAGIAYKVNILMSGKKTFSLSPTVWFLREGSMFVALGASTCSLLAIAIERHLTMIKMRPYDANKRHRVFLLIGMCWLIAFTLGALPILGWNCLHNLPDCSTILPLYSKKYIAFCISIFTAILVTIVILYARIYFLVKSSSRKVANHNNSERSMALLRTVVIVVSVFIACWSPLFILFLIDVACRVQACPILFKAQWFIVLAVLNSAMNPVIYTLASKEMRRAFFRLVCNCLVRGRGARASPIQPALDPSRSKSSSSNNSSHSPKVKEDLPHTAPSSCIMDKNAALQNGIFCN
T3 sequence (Q9H228 whole entry): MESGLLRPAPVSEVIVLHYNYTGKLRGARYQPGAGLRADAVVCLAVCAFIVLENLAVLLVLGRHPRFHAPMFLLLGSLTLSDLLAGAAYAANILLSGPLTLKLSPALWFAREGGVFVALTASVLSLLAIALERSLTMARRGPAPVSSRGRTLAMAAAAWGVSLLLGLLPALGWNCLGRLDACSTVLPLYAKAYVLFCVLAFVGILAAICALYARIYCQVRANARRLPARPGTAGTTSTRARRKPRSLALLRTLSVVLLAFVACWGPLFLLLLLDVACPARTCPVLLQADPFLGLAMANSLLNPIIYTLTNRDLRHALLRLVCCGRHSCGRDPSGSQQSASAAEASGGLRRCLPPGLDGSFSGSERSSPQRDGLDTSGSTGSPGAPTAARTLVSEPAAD

Take `Cc1cc(S(=O)(=O)Nc2cccc(-c3cc(C)c(C(=O)N(C)[C@@H](C)C(=O)O)c(C)c3)c2)c(C)cc1Cl`: the Activity in [1] is listed as 19%. In addition, in series [2], the IC50 worked out at 6.1 nM.
`Cc1cc(S(=O)(=O)Nc2cccc(-c3cc(C)c(C(=O)N(C)[C@@H](C)C(=O)OCCN(C)C)c(C)c3)c2)c(C)cc1Cl`: the Activity was 25% in series [3] and 49% in series [5]. This compound also had a solubility in series [4] of 15 µM (≈ 9 µg/mL).
In the case of `Cc1cc(S(=O)(=O)Nc2cccc(-c3cc(C)c(C(=O)N(C)[C@@H](CCN(C)C)C(=O)O)c(C)c3)c2)c(C)cc1Cl`, the EC50 is 1200 nM in series [6]; over 10000 nM in series [8]; over 10000 nM in series [9]; over 10000 nM in series [11]; over 10000 nM in series [15]. The same compound registered a Kd in [7] of 0.67 nM. Also, the concentration for half-maximal inhibition (IC50) in series [10] is 978 nM; in series [12], over 10000 nM; in series [13], 802 nM; in series [2], 3.4 nM; in [14], over 10000 nM.
Take `COC(=O)[C@@H](CCN(C)C)N(C)C(=O)c1c(C)cc(-c2cccc(NS(=O)(=O)c3cc(C)c(Cl)cc3C)c2)cc1C`: in [3], the Activity is 67%.
Turning to `Cc1cc(S(=O)(=O)Nc2cccc(-c3cc(C)c(C(=O)N[C@@H](CCN)C(=O)O)c(C)c3)c2)c(C)cc1Cl`, the concentration for half-maximal inhibition (IC50) in series [2] is 2.1 nM.
Turning to `CO[C@H]1C[C@@H]2CC[C@@H](C)[C@@](O)(O2)C(=O)C(=O)N2CCCC[C@H]2C(=O)O[C@H]([C@H](C)C[C@@H]2CC[C@@H](OCCO)[C@H](OC)C2)CC(=O)[C@H](C)/C=C(\C)[C@@H](O)[C@@H](OC)C(=O)[C@H](C)C[C@H](C)/C=C/C=C/C=C/1C` [EVEROLIMUS], the MST in [16] is 7 days.
For `CCOC(=O)[C@H](CCN(C)C)N(C)C(=O)c1c(C)cc(-c2cccc(NS(=O)(=O)c3cc(C)c(Cl)cc3C)c2)cc1C`, the Activity is reported as 28% in [3] and 48% in series [5]. Moreover, the solubility in series [4] is under 4 µM.
Consider `Cc1cc(S(=O)(=O)Nc2cccc(-c3cc(C)c(C(=O)N[C@@H](CCN(C)C)C(=O)O)c(C)c3)c2)c(C)cc1Cl`, for which the IC50 in [2] was determined as 12 nM.
Turning to `COC(=O)[C@H](C)NC(=O)c1c(C)cc(-c2cccc(NS(=O)(=O)c3cc(C)c(Cl)cc3C)c2)cc1C`, the Activity in series [17] is listed as 24%.
Turning to `Cc1cc(S(=O)(=O)Nc2cccc(-c3cc(C)c(C(=O)N[C@H]4CCNC4=O)c(C)c3)c2)c(C)cc1Cl`, in [18], the outcome was inactive.
On to `COC(=O)[C@H](CCN)NC(=O)c1c(C)cc(-c2cccc(NS(=O)(=O)c3cc(C)c(Cl)cc3C)c2)cc1C`, for which, in series [17], the Activity is listed as 76%.
For the compound `Cc1cc(S(=O)(=O)Nc2cccc(-c3cc(C)c(C(=O)N[C@@H](C)C(=O)O)c(C)c3)c2)c(C)cc1Cl`, the Activity in series [19] turned out to be 20%. In [2], this compound registered a half-inhibitory concentration (IC50) of 2.6 nM.
Consider `COC(=O)[C@H](CCN(C)C)NC(=O)c1c(C)cc(-c2cccc(NS(=O)(=O)c3cc(C)c(Cl)cc3C)c2)cc1C`, for which the figures for the Activity in [17] and in [20] were 15% and 24%, respectively.
Regarding `Cc1cc(S(=O)(=O)Nc2cccc(-c3cc(C)c(C(=O)N(C)[C@H](CCN(C)C)C(=O)O)c(C)c3)c2)c(C)cc1Cl`, the 50% inhibitory concentration (IC50) in series [2] was 20 nM.
Take `COC(=O)[C@H](C)N(C)C(=O)c1c(C)cc(-c2cccc(NS(=O)(=O)c3cc(C)c(Cl)cc3C)c2)cc1C`: the Activity in series [17] is 21%. Further, in series [4], the solubility was under 4 µM.
The compound `Cc1cc(S(=O)(=O)Nc2cccc(-c3cc(C)c(C(=O)N(C)[C@@H](CN(C)C)C(=O)O)c(C)c3)c2)c(C)cc1Cl` registered a half-maximal inhibitory concentration (IC50) in series [2] of 8.4 nM.
As for `COC(=O)[C@H](CN(C)C)N(C)C(=O)c1c(C)cc(-c2cccc(NS(=O)(=O)c3cc(C)c(Cl)cc3C)c2)cc1C`, the Activity in series [17] is 37%. The same compound showed a solubility in series [4] of under 4 µM.
Take `CN1CCN(c2nc(C3=C(c4c[nH]c5ccccc45)C(=O)NC3=O)c3ccccc3n2)CC1` [SOTRASTAURIN]: in [21], the MST turned out to be 7 days.
With `CCCCCCCCc1ccc(CCC(N)(CO)CO)cc1` [FINGOLIMOD], the MST was over 68.5 days in series [22] and 38 days in series [23].

One may read the IC50 as the concentration that inhibits the measured activity by half. A high value points to weaker potency in that assay. The term solubility denotes how much of the substance goes into solution per volume. A high value points to a readily soluble substance. One may read the EC50 as the concentration that produces a half-maximal response. In general, Kd refers to the equilibrium constant for the complex coming apart.
